ChEMBL document CHEMBL1124758, “Renin inhibitory peptides. A beta-aspartyl residue as a replacement for the histidyl residue at the P-2 site” (J Med Chem, 1990)

Target: T1, Renin (Homo sapiens, UniProt P00797)
T1 sequence (P00797 whole entry): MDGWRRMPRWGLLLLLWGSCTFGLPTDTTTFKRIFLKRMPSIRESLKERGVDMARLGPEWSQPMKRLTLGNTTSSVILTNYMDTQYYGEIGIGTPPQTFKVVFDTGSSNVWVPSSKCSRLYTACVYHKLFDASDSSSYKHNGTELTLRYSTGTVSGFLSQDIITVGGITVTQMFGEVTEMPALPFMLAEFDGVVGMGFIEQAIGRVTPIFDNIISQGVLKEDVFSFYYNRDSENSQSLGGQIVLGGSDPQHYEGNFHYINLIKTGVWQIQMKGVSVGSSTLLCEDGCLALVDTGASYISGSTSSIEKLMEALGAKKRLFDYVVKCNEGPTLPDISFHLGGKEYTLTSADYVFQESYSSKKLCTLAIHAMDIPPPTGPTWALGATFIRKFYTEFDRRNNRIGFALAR
Assay: Inhibition of human plasma renin at pH 6
Type: cell-free
Outline: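 Human plasma incubated with phenylmethanesulfonyl fluoride and maleate buffer (pH 6.0) plus peptide in 1% Tween 80/water vehicle, 90 min at 37 °C, for angiotensin I generation. Angiotensin I measured by radioimmunoassay kit. Percent inhibition from plasma renin activity versus control tubes. IC50 estimated from semilog plot of three or four peptide concentrations.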

Row | Structure (SMILES) | IC50
1 | CC[C@@H](C)[C@H](NC(=O)[C@@H](CC(O)[C@H](CC(C)C)NC(=O)[C@@H](CC(=O)O)NC(=O)Cc1ccccc1)C(C)C)C(=O)N(C)c1ccccn1 (some centres undefined) | 3.5 nM
2 | CC[C@@H](C)CNC(=O)[C@@H](CC(O)[C@H](CC(C)C)NC(=O)[C@@H](CC(=O)O)NC(=O)COc1ccccc1)C(C)C (some centres undefined) | 20 nM
3 | CC[C@@H](C)[C@H](NC(=O)[C@@H](CC(O)[C@H](CC(C)C)NC(=O)[C@H](Cc1c[nH]cn1)NC(=O)Cc1ccccc1)C(C)C)C(=O)N(C)c1ccccn1 (some centres undefined) | 220 nM
4 | CC[C@@H](C)[C@H](NC(=O)[C@@H](CC(O)[C@H](CC(C)C)NC(=O)C(CC(=O)O)NC(=O)Cc1ccccc1)C(C)C)C(=O)N(C)c1ccccn1 (stereo in doubt) | 17 nM
5 | CC[C@@H](C)CNC(=O)[C@@H](NC(O)[C@@H](CC(=O)[C@H](CC(=O)O)NC(=O)COc1ccccc1)CC1CCCCC1)C(C)C (some centres undefined) | 5.2 nM
6 | CC[C@@H](C)CNC(=O)[C@@H](CC(O)[C@H](CC(C)C)NC(=O)C(C(=O)Cc1ccccc1)C(O)C(=O)O)C(C)C (some centres undefined) | 6 nM
7 | CC[C@@H](C)[C@H](NC(=O)[C@@H](CC(O)[C@H](CC(C)C)NC(=O)[C@H](Cc1c[nH]cn1)NC(=O)COc1ccccc1)C(C)C)C(=O)N(C)c1ccccn1 (some centres undefined) | 8.5 nM
8 | CC[C@@H](C)CNC(=O)[C@@H](CC(O)[C@H](CC1CCCCC1)NC(=O)C(C(=O)COc1ccccc1)C(O)C(=O)O)C(C)C (some centres undefined) | 3.6 nM

These reach a lower IC50. Values come first.

Row | IC50 | Structure (SMILES)
9 | 0.7 nM | CC[C@@H](C)[C@H](NC(=O)[C@@H](CC(O)[C@H](CC(C)C)NC(=O)C(C(=O)COc1ccccc1)C(O)C(=O)O)C(C)C)C(=O)N(C)c1ccccn1 (some centres undefined)
10 | 0.34 nM | CC[C@@H](C)[C@H](NC(=O)[C@@H](CC(O)[C@H](CC1CCCCC1)NC(=O)[C@@H](CC(=O)O)NC(=O)COc1ccccc1)C(C)C)C(=O)N(C)c1ccccn1 (some centres undefined)
11 | 2.2 nM | CC[C@@H](C)CNC(=O)[C@@H](CC(O)[C@H](CC(C)C)NC(=O)C(C(=O)COc1ccccc1)C(O)C(=O)O)C(C)C (some centres undefined)
12 | 1.9 nM | CC[C@@H](C)[C@H](NC(=O)[C@@H](CC(O)[C@H](CC(C)C)NC(=O)[C@@H](CC(=O)O)NC(=O)COc1ccccc1)C(C)C)C(=O)N(C)c1ccccn1 (some centres undefined)
13 | 2 nM | CC[C@@H](C)[C@H](NC(=O)[C@@H](CC(O)[C@H](CC1CCCCC1)NC(=O)[C@@H](CC(=O)O)NC(=O)Cc1ccccc1)C(C)C)C(=O)N(C)c1ccccn1 (some centres undefined)
14 | 1.2 nM | CC[C@@H](C)[C@H](NC(=O)[C@@H](CC(O)[C@H](CC(C)C)NC(=O)C(C(=O)Cc1ccccc1)C(O)C(=O)O)C(C)C)C(=O)N(C)c1ccccn1 (some centres undefined)
